In ChEMBL document CHEMBL1255475, “Mutant prevention concentrations of four carbapenems against gram-negative rods” (2010):

Assays:
Format in all cases: functional
[1] = system: Escherichia coli; assay: Antibacterial activity against beta-lactamase-positive ESBL-negative Escherichia coli E412 incubated up to 7 days by agar dilution method; settings: E412, 168 h
Procedure, shortened: (§1)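 MIC by CLSI agar dilution, with quality-control strains in each run. Beta-lactamase status was set by 30 μg cefazolin Kirby-Bauer disk diffusion. ESBL status was set by cefotaxime and ceftazidime disks (30 μg) with and without clavulanic acid (10 μg).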

[2] = system: Escherichia coli; assay: Antibacterial activity against beta-lactamase-positive ESBL-positive Escherichia coli E459 incubated up to 7 days by agar dilution method; settings: E459, 168 h; procedure, shortened: as §1
[3] = system: Klebsiella pneumoniae; assay: Antibacterial activity against beta-lactamase-negative Klebsiella pneumoniae E361 assessed as mutant prevention concentration after overnight incubation
[4] = system: Escherichia coli; assay: Antibacterial activity against beta-lactamase-negative Escherichia coli E425 assessed as mutant prevention concentration after overnight incubation
[5] = system: Klebsiella pneumoniae; assay: Antibacterial activity against beta-lactamase-positive ESBL-negative Klebsiella pneumoniae E507 incubated up to 7 days by agar dilution method; settings: E507, 168 h
Procedure, shortened: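 MPC determination: overnight cultures on blood trypticase soy agar at 35°C in air were resuspended in 0.9% saline, and CFU were counted on drug-free Mueller-Hinton agar. […] Growth was retested by agar dilution to confirm mutants. MPC was the lowest concentration preventing resistant-mutant growth.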

[6] = system: Escherichia coli; assay: Antibacterial activity against beta-lactamase-positive ESBL-positive Escherichia coli E460 assessed as mutant prevention concentration after overnight incubation
Procedure, shortened: (§2)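 Overnight growth on blood trypticase soy agar (35°C, air) was resuspended in 0.9% saline and counted on drug-free Mueller-Hinton agar. […] Colonies were retested by agar dilution to confirm mutants. MPC was the lowest concentration preventing resistant-mutant growth.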

[7] = system: Klebsiella pneumoniae; assay: Antibacterial activity against beta-lactamase-positive ESBL-negative Klebsiella pneumoniae E477 incubated up to 7 days by agar dilution method; settings: E477, 168 h
[8] = system: Escherichia coli; assay: Antibacterial activity against beta-lactamase-positive ESBL-positive Escherichia coli E465 assessed as mutant prevention concentration after overnight incubation; procedure, shortened: as §2
[9] = system: Escherichia coli; assay: Antibacterial activity against beta-lactamase-negative Escherichia coli E344 assessed as mutant prevention concentration after overnight incubation
[10] = system: Klebsiella pneumoniae; assay: Antibacterial activity against beta-lactamase-positive ESBL-positive Klebsiella pneumoniae E457 assessed as mutant prevention concentration after overnight incubation; procedure, shortened: as §2
[11] = system: Escherichia coli; assay: Antibacterial activity against beta-lactamase-positive ESBL-positive Escherichia coli E450 assessed as mutant prevention concentration after overnight incubation; procedure, shortened: as §2
[12] = system: Klebsiella pneumoniae; assay: Antibacterial activity against beta-lactamase-negative Klebsiella pneumoniae E357 incubated up to 7 days by agar dilution method; settings: E357, 168 h
[13] = system: Klebsiella pneumoniae; assay: Antibacterial activity against beta-lactamase-positive ESBL-negative Klebsiella pneumoniae E509 assessed as mutant prevention concentration after overnight incubation; procedure, shortened: as §2
[14] = system: Escherichia coli; assay: Antibacterial activity against beta-lactamase-positive ESBL-negative Escherichia coli E437 assessed as mutant prevention concentration after overnight incubation; procedure, shortened: as §2
[15] = system: Escherichia coli; assay: Antibacterial activity against beta-lactamase-positive ESBL-positive Escherichia coli E465 incubated up to 7 days by agar dilution method; settings: E465, 168 h; procedure, shortened: as §1
[16] = system: Escherichia coli; assay: Antibacterial activity against beta-lactamase-positive ESBL-negative Escherichia coli E415 assessed as mutant prevention concentration after overnight incubation; procedure, shortened: as §2
[17] = system: Escherichia coli; assay: Antibacterial activity against beta-lactamase-positive ESBL-positive Escherichia coli E446 assessed as mutant prevention concentration after overnight incubation; procedure, shortened: as §2
[18] = system: Escherichia coli; assay: Antibacterial activity against beta-lactamase-positive ESBL-negative Escherichia coli E415 incubated up to 7 days by agar dilution method; settings: E415, 168 h; procedure, shortened: as §1
[19] = system: Klebsiella pneumoniae; assay: Antibacterial activity against beta-lactamase-positive ESBL-negative Klebsiella pneumoniae E507 assessed as mutant prevention concentration after overnight incubation; procedure, shortened: as §2
[20] = system: Escherichia coli; assay: Antibacterial activity against beta-lactamase-positive ESBL-negative Escherichia coli E483 assessed as mutant prevention concentration after overnight incubation; procedure, shortened: as §2
[21] = system: Escherichia coli; assay: Antibacterial activity against beta-lactamase-positive ESBL-negative Escherichia coli E437 incubated up to 7 days by agar dilution method; settings: E437, 168 h; procedure, shortened: as §1
[22] = system: Klebsiella pneumoniae; assay: Antibacterial activity against beta-lactamase-negative Klebsiella pneumoniae E418 assessed as mutant prevention concentration after overnight incubation; procedure, shortened: as §2
[23] = system: Klebsiella pneumoniae; assay: Antibacterial activity against beta-lactamase-positive ESBL-negative Klebsiella pneumoniae E479 assessed as mutant prevention concentration after overnight incubation; procedure, shortened: as §2
[24] = system: Escherichia coli; assay: Antibacterial activity against beta-lactamase-negative Escherichia coli E345 incubated up to 7 days by agar dilution method; settings: E345, 168 h
[25] = system: Escherichia coli; assay: Antibacterial activity against beta-lactamase-negative Escherichia coli E424 […] by agar dilution method
[26] = system: Escherichia coli; assay: Antibacterial activity against beta-lactamase-positive ESBL-positive Escherichia coli E459 assessed as mutant prevention concentration after overnight incubation; procedure, shortened: as §2
[27] = system: Klebsiella pneumoniae; assay: Antibacterial activity against beta-lactamase-positive ESBL-positive Klebsiella pneumoniae E475 assessed as mutant prevention concentration after overnight incubation; procedure, shortened: as §2
[28] = system: Escherichia coli; assay: Antibacterial activity against beta-lactamase-negative Escherichia coli E350 assessed as mutant prevention concentration after overnight incubation
[29] = system: Klebsiella pneumoniae; assay: Antibacterial activity against beta-lactamase-positive ESBL-negative Klebsiella pneumoniae E477 assessed as mutant prevention concentration after overnight incubation; procedure, shortened: as §2
[30] = system: Klebsiella pneumoniae; assay: Antibacterial activity against beta-lactamase-negative Klebsiella pneumoniae E357 assessed as mutant prevention concentration after overnight incubation
[31] = system: Klebsiella pneumoniae; assay: Antibacterial activity against beta-lactamase-positive ESBL-positive Klebsiella pneumoniae E453 assessed as mutant prevention concentration after overnight incubation; procedure, shortened: as §2
[32] = system: Acinetobacter baumannii; assay: Antibacterial activity against Acinetobacter baumannii A912 assessed as mutant prevention concentration after overnight incubation
[33] = system: Acinetobacter baumannii; assay: Antibacterial activity against Acinetobacter baumannii A898 assessed as mutant prevention concentration after overnight incubation
[34] = system: Pseudomonas aeruginosa; assay: Antibacterial activity against Pseudomonas aeruginosa P334 assessed as mutant prevention concentration after overnight incubation
[35] = system: Pseudomonas aeruginosa; assay: Antibacterial activity against Pseudomonas aeruginosa P353 assessed as mutant prevention concentration after overnight incubation
[36] = system: Pseudomonas aeruginosa; assay: Antibacterial activity against Pseudomonas aeruginosa P340 assessed as mutant prevention concentration after overnight incubation
[37] = system: Pseudomonas aeruginosa; assay: Antibacterial activity against Pseudomonas aeruginosa P341 assessed as mutant prevention concentration after overnight incubation
[38] = system: Acinetobacter baumannii; assay: Antibacterial activity against Acinetobacter baumannii A891 assessed as mutant prevention concentration after overnight incubation
[39] = system: Pseudomonas aeruginosa; assay: Antibacterial activity against Pseudomonas aeruginosa P370 assessed as mutant prevention concentration after overnight incubation
[40] = system: Acinetobacter baumannii; assay: Antibacterial activity against Acinetobacter baumannii A929 assessed as mutant prevention concentration after overnight incubation
[41] = system: Pseudomonas aeruginosa; assay: Antibacterial activity against Pseudomonas aeruginosa P376 assessed as mutant prevention concentration after overnight incubation
[42] = system: Pseudomonas aeruginosa; assay: Antibacterial activity against Pseudomonas aeruginosa P349 assessed as mutant prevention concentration after overnight incubation
[43] = system: Pseudomonas aeruginosa; assay: Antibacterial activity against Pseudomonas aeruginosa P319 assessed as mutant prevention concentration after overnight incubation
[44] = system: Acinetobacter baumannii; assay: Antibacterial activity against Acinetobacter baumannii A928 assessed as mutant prevention concentration after overnight incubation
[45] = system: Acinetobacter baumannii; assay: Antibacterial activity against Acinetobacter baumannii A894 assessed as mutant prevention concentration after overnight incubation

C[C@@H](O)[C@H]1C(=O)N2C(C(=O)O)=C(S[C@@H]3CN[C@H](C(=O)Nc4cccc(C(=O)O)c4)C3)[C@H](C)[C@H]12
0.25 µg/mL: MIC [15]
0.03 µg/mL: MIC [2] | MPC [4] | MPC [9] | MPC [28] | MPC [30]
0.008 µg/mL: MIC [12] | MIC [24]
0.06 µg/mL: MIC [1] | MPC [3] | MIC [21] | MPC [26]
32 µg/mL: MPC [29]
0.5 µg/mL: MPC [6] | MPC [16]
1 µg/mL: MPC [11] | MPC [17] | MPC [31]
16 µg/mL: MPC [27]
0.016 µg/mL: MIC [25]
0.125 µg/mL: MPC [10] | MPC [14] | MIC [18] | MPC [22]
8 µg/mL: MIC [5] | MIC [7] | MPC [8]
64 µg/mL: MPC [13] | MPC [19] | MPC [20] | MPC [23]

C[C@@H](O)[C@H]1C(=O)N2C(C(=O)O)=C(S[C@@H]3CN[C@H](CNS(N)(=O)=O)C3)[C@H](C)[C@H]12 [DORIPENEM]
1 µg/mL: MPC [36] | MPC [44]
0.06 µg/mL: MPC [4] | MPC [9] | MIC [12] | MPC [16] | MIC [21]
2 µg/mL: MIC [5] | MIC [7] | MPC [35] | MPC [38] | MPC [20] | MPC [45]
16 µg/mL: MPC [41] | MPC [27]
>2 µg/mL: MPC [34]
8 µg/mL: MPC [32] | MPC [37] | MPC [42] | MPC [43]
0.25 µg/mL: MPC [22]
0.03 µg/mL: MIC [1] | MIC [2] | MIC [15] | MIC [18] | MIC [24] | MIC [25]
0.5 µg/mL: MPC [8]
0.125 µg/mL: MPC [3] | MPC [6] | MPC [10] | MPC [11] | MPC [14] | MPC [17] | MPC [26] | MPC [28] | MPC [30] | MPC [31]
4 µg/mL: MPC [33] | MPC [39] | MPC [40]
>64 µg/mL: MPC [13] | MPC [19] | MPC [23] | MPC [29]

C[C@@H](O)[C@H]1C(=O)N2C(C(=O)O)=C(SCCNC=N)C[C@H]12 [IMIPENEM ANHYDROUS]
16 µg/mL: MPC [34] | MPC [39] | MPC [27]
2 µg/mL: MPC [36] | MPC [17] | MPC [28]
4 µg/mL: MPC [32] | MPC [33] | MPC [20] | MPC [22]
1 µg/mL: MPC [3] | MPC [14] | MPC [38] | MPC [40] | MPC [44] | MPC [45] | MPC [30]
0.5 µg/mL: MPC [4] | MPC [6] | MPC [8] | MPC [9] | MPC [10] | MPC [11] | MPC [16] | MPC [26] | MPC [31]
64 µg/mL: MPC [35] | MPC [19] | MPC [41]
>32 µg/mL: MPC [13]
32 µg/mL: MPC [37] | MPC [42] | MPC [43] | MPC [23] | MPC [29]
